We go through 24 compounds from publication PMC4291291 (European journal of medicinal chemistry, 2014).

In data set [1] the test system is Streptococcus pneumoniae strain TIGR4. Kind of data set: Minimal inhibitory concentration. Format: cell-based.
Data set [2] is described as follows: Stability in human plasma at 37 °C. The class given is in vitro ADME.
A short description of a further data set: Stability in PBS buffer. To be noted: pH 7.4. The class given is physicochemical. In outline:
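Test compound (10 mM acetonitrile stock, diluted 1:10) incubated in PBS pH 7.4 at 37 °C. Aliquots were taken at various times and injected directly onto HPLC with UV detection; run twice per compound. t1/2 = ln(2)/b, where b is the slope of ln(remaining parent fraction) versus time (one-phase decay).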

The subject of another data set is human MK. To be noted: at concentrations that effectively inhibit the S. pneumoniae system; cited from earlier work.
The test system of data set [3] is Staphylococcus aureus (TCH1516). Kind of data set: MIC against additional organisms. The class given is cell-based.
Data set [4] has as its system Streptococcus pyogenes (GAS 5448). Kind of data set: MIC against additional organisms. Format: cell-based.
Data set [5] relates to vancomycin resistant Enterococcus (VRE). The data set is described as follows: MIC against additional organisms. The class given is cell-based.
In a further data set the test system is E. coli K12. Kind of data set: MIC against additional organisms. The class given is cell-based.
The subject of data set [6] is Streptococcus agalactiae (GBS COH1). The data set is described as follows: MIC against additional organisms. The class given is cell-based.
A short description of data set [7]: Stability of ester promoiety in deuterated PBS buffer. The class given is physicochemical. In outline: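 Deuterated PBS pH 7.4 in D2O (NaCl 137 mM, KCl 2.7 mM, Na2HPO4 10.1 mM, KH2PO4 1.8 mM). Test compound (1.0 mg, 4 μmol) dissolved in 800 μL of this buffer in an NMR tube and held at 37 °C. 1H NMR taken at 30 min, 1 h, 4 h, 24 h and 48 h. Decomposition judged from the integration ratio of impurity to parent signals.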

Data set [8] can be described thus: Enantiomeric ratio during incubation with human plasma. Format: in vitro ADME. To be noted: Chiral Cel OD-H. In outline: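 Test compound (100 mM acetonitrile stock) added to human plasma, which was diluted with distilled water and pre-warmed 5 min, then incubated at 37 °C. At t1/4 and t1/2, portions were quenched with acetonitrile and run on HPLC with a Chiral Cel OD-H column; LC/MS also used. Ratio taken from each enantiomer's peak integration.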

The nature of data set [9]: Stability of prospective decomposition intermediates of 23 in PBS buffer. Format: physicochemical.
The subject of data set [10] is HaCaT human keratinocytes. Kind of data set: General cytotoxicity by lactate dehydrogenase. Format: cell-based. To be noted: concentrations up to 1.6 mM, 24 h.
Another data set deals with RAW murine macrophages. The data set is described as follows: General cytotoxicity by lactate dehydrogenase. Format: cell-based. To be noted: concentrations up to 1.6 mM, 24 h.
Data set [11] has as its system bioactivity of mevalonate. To be noted: 200 μM concentration; cited from earlier work.
[12] abbreviates: Streptococcus pneumoniae, TIGR4, 24 h.
The mark [13] stands for this setting: t1/2 (min) of benzyl amide and ester analogues in human plasma, footnote a: hydrolysis occurred only at the acetyl promoiety.
Setting [14] is: t1/2 (min) of carbonate analogues in human plasma, footnote a: hydrolysis occurred only at carbonate promoieties.

Values after ≈ are worked out from the molar mass of the structure shown.

The MIC is the lowest concentration that inhibits growth of the organism. Low readings indicate greater potency, high ones weaker potency. For orientation: half-life means the time needed for the level to fall by half in the phase considered. A lower half-life goes with fast loss. `CC(=O)OCCC(O)(CF)CC(=O)NCc1ccccc1` (stereo not shown) [38a, 5-(Benzylamino)-3-(fluoromethyl)-3-hydroxy-5-oxopentyl acetate]: the minimal inhibitory concentration (MIC) in data set [1] (setting [12]) is above 1600 µM. Besides, in [2] (setting [13]), the half-life at 4 mM was in the range of 0.333 to 0.5 h.
For `O=C(CC1(CF)CCOC(=O)O1)OCc1ccc(F)cc1` (stereo not shown) [18a, 4-Fluorobenzyl 2-(4-(fluoromethyl)-2-oxo-1,3-dioxan-4-yl)acetate], the “antibacterial activity against S. pneumoniae (in words)” value (from here on “antibacterial activity”) in data set [1] (S. pneumoniae, THB medium) was “generally inactive”. Besides, the minimum inhibitory concentration (MIC) in [1] (setting [12]) was above 1600 µM. For the same compound, the half-life in the data set “Stability in PBS buffer” is 26 h.
In data set [1] (setting [12]), `COC(=O)CC(O)(CF)CCOC(C)=O` (stereo not shown) [38b, Methyl 5-acetoxy-3-(fluoromethyl)-3-hydroxypentanoate] came in with a minimum inhibitory concentration (MIC) above 1600 µM.
With `O=C(CC1(C(F)(F)F)CCOC(=O)O1)OCc1ccc(F)cc1F` (stereo not shown) [25b, 2,4-Difluorobenzyl 2-(2-oxo-4-(trifluoromethyl)-1,3-dioxan-4-yl)acetate], in “Stability in PBS buffer”, the half-life is 5 h.
Still for that read-out and setting: under `O=C(CC1(C(F)(F)F)CCOC(=O)O1)OCc1ccccc1` (stereo not shown) [compound 23, Benzyl 2-(2-oxo-4-(trifluoromethyl)-1,3-dioxan-4-yl)acetate] stands 5 h.
In the case of `C[C@@](O)(CCOP(=O)(O)OP(=O)(O)O)CC(=O)O` [DPM, 5-diphosphomevalonate], the “inhibition of human MK” value in the data set with human MK is “not inhibited”.
As to `CC1(C)S[C@@H]2[C@H](NC(=O)Cc3ccccc3)C(=O)N2[C@H]1C(=O)O` [penicillin G, reference compound], the MIC in data set [3] (Staphylococcus aureus) is below 12.5 µM; in data set [4] (Streptococcus pyogenes), below 12.5 µM; in data set [5] (Enterococcus, VRE), below 12.5 µM; against E. coli K12 (Escherichia coli, K12), below 12.5 µM; in data set [6] (Streptococcus agalactiae) it was below 12.5 µM.
With `CC(=O)OCCC(C)(O)CC(=O)NCc1c(F)c(F)c(F)c(F)c1F` (stereo not shown) [compound 35, 3-Hydroxy-3-methyl-5-oxo-5-(((perfluorophenyl)methyl)amino)pentyl acetate], the half-life at 4 mM in [2] (setting [13]) fell in the range of 0.333 to 0.5 h.
In turn, `CCOC(=O)CC(O)(CF)CCOC(C)=O` (stereo not shown) [38c, Ethyl 5-acetoxy-3-(fluoromethyl)-3-hydroxypentanoate] registered a minimum inhibitory concentration (MIC) in data set [1] (setting [12]) above 1600 µM. The “decomposition after 48 h” value in data set [7] (deuterated PBS buffer pH 7.4, 37 °C, 48 h, 1H NMR integration ratio) is listed as “less than 5%”. This compound displayed a half-life in [7] (deuterated PBS buffer, pH 7.4) above 48 h.
In data set [2] (setting [14]), `CC1(CC(=O)Nc2ccccc2)CCOC(=O)O1` (stereo not shown) [10a, 2-(4-Methyl-2-oxo-1,3-dioxan-4-yl)-N-phenylacetamide] came in with a half-life at 4 mM below 0.05 h.
Same read-out and setting: under `CC1(CC(=O)NCc2ccc(F)cc2)CCOC(=O)O1` (stereo not shown) [10c, N-(4-Fluorobenzyl)-2-(4-methyl-2-oxo-1,3-dioxan-4-yl)acetamide] stands 0.133 h.
`CC1(CC(=O)OCc2ccccc2)CCOC(=O)O1` (stereo not shown) [compound 4, Benzyl 2-(4-methyl-2-oxo-1,3-dioxan-4-yl)acetate]: the “integration ratio of each enantiomer” value is listed as 35/65 in data set [8] (at 2 min) and 41/59 in [8] (at 4 min). In [2] (setting [14]), this compound gave a half-life at 4 mM of 0.0667 h. In addition, the half-life in “Stability in PBS buffer” is above 48 h.
For the compound `O=C1CC(O)(C(F)(F)F)CCO1` (stereo not shown) [compound 26, 4-Hydroxy-4-(trifluoromethyl)tetrahydro-2H-pyran-2-one], the MIC in data set [3] (Staphylococcus aureus) is above 1600 µM; in data set [4] (Streptococcus pyogenes) it was 200 µM (≈ 36.8 µg/mL); in [1] (Streptococcus pneumoniae, TIGR4) it was 800 µM (≈ 147 µg/mL); in data set [1] (setting [12]), 800 µM (≈ 147 µg/mL); in data set [5] (Enterococcus, VRE), above 1600 µM; against E. coli K12 (Escherichia coli, K12), above 1600 µM. In [6] (Streptococcus agalactiae), this compound displayed an MIC of 800 µM (≈ 147 µg/mL). Moreover, the half-life in data set [9] was around 1 min. Further, the “general cytotoxicity (LDH release vs media alone)” value (in [10]; in the data set with RAW murine macrophages) was “No evidence of general cytotoxicity” throughout.
Turning to `O=C(CC1(CF)CCOC(=O)O1)OCc1ccc(F)cc1F` (stereo not shown) [18b, 2,4-Difluorobenzyl 2-(4-(fluoromethyl)-2-oxo-1,3-dioxan-4-yl)acetate], in the data set “Stability in PBS buffer”, the half-life was 22 h.
With `O=C(CC1(C(F)(F)F)CCOC(=O)O1)OCc1ccc(F)cc1` (stereo not shown) [25a, 4-Fluorobenzyl 2-(2-oxo-4-(trifluoromethyl)-1,3-dioxan-4-yl)acetate], the minimum inhibitory concentration (MIC) in data set [3] (Staphylococcus aureus) was above 1600 µM; in [4] (Streptococcus pyogenes), above 1600 µM; in data set [1] (setting [12]), 1600 µM (≈ 538 µg/mL); in [5] (Enterococcus, VRE), above 1600 µM; against E. coli K12 (Escherichia coli, K12) it was above 1600 µM; in [6] (Streptococcus agalactiae), above 1600 µM. Moreover, the “antibacterial activity” value in data set [1] (S. pneumoniae, THB medium) is “marginally active”. In addition, the “general cytotoxicity (LDH release vs media alone)” value (in [10]; with RAW murine macrophages) was “No evidence of general cytotoxicity” in each case. In addition, in the data set “Stability in PBS buffer”, the half-life was 6 h.
As for `O=C(CC1(C(F)(F)F)CCOC(c2ccccc2)O1)NCc1ccccc1` (stereo not shown) [32b, N-Benzyl-2-(2-phenyl-4-(trifluoromethyl)-1,3-dioxan-4-yl)acetamide], in [1] (S. pneumoniae, THB medium), the “antibacterial activity” value is “lack activity”. This compound yielded a minimum inhibitory concentration (MIC) in [1] (setting [12]) above 1600 µM.
In data set [2] (half-life in human plasma), `CC(O)(CCO)CC(=O)NCc1c(F)c(F)c(F)c(F)c1F` (stereo not shown) [compound 34, 3,5-Dihydroxy-3-methyl-N-((perfluorophenyl)methyl)pentanamide] displayed a half-life above 2 h.
As for `O=C1CC(O)(CF)CCO1` (stereo not shown) [compound 28, 6-fluoromevalolactone], the MIC in [3] (Staphylococcus aureus (TCH1516)) is above 1600 µM; in data set [4] (Streptococcus pyogenes (GAS 5448)), above 1600 µM; in data set [1] (S. pneumoniae, THB media), 200 µM (≈ 29.6 µg/mL); in [1] (S. pneumoniae, THB medium, 24 h, 37 °C, lowest drug concentration that reduced growth by 80% or more) it was 200 µM (≈ 29.6 µg/mL); in [5] (vancomycin resistant Enterococcus (VRE)), above 1600 µM; against E. coli K12 (E. coli K12) it was above 1600 µM. For the same compound, the minimum inhibitory concentration (MIC) in [6] (Streptococcus agalactiae (GBS COH1)) was above 1600 µM. Further, in data set [1] (S. pneumoniae MIC ratio), the “potency relative to 6,6,6-trifluoromevalolactone (26)” value came to 4 fold.
As for `O=C(CC1(CF)CCOC(=O)O1)OCc1ccccc1` (stereo not shown) [compound 16, Benzyl 2-(4-(fluoromethyl)-2-oxo-1,3-dioxan-4-yl)acetate], the “antibacterial activity” value in data set [1] (S. pneumoniae, THB medium) is “generally inactive”. This compound also came in with a minimum inhibitory concentration (MIC) in [1] (setting [12]) above 1600 µM. In the data set “Stability in PBS buffer”, this compound showed a half-life of 25 h.
For 6-fluoromevalonate, the “block of the related bioactivity of mevalonate” value in data set [11] is given as “completely blocks”.
Take `CN[C@H](CC(C)C)C(=O)N[C@H]1C(=O)N[C@@H](CC(N)=O)C(=O)N[C@H]2C(=O)N[C@H]3C(=O)N[C@H](C(=O)N[C@H](C(=O)O)c4cc(O)cc(O)c4-c4cc3ccc4O)[C@H](O)c3ccc(c(Cl)c3)Oc3cc2cc(c3O[C@@H]2O[C@H](CO)[C@@H](O)[C@H](O)[C@H]2O[C@H]2C[C@](C)(N)[C@H](O)[C@H](C)O2)Oc2ccc(cc2Cl)[C@H]1O` [vancomycin, reference compound]: the MIC in [3] (Staphylococcus aureus) was below 12.5 µM; in [4] (Streptococcus pyogenes), below 12.5 µM; in data set [5] (Enterococcus, VRE), below 12.5 µM; against E. coli K12 (Escherichia coli, K12), below 12.5 µM; in [6] (Streptococcus agalactiae) it was below 12.5 µM.
Turning to `CC1(CC(=O)NCc2ccccc2)CCOC(=O)O1` (stereo not shown) [10b, N-Benzyl-2-(4-methyl-2-oxo-1,3-dioxan-4-yl)acetamide], the “integration ratio of each enantiomer” value in [8] (at 4 min) is recorded as 48/52; in data set [8] (at 8 min), 46/54. Also, the half-life at 4 mM in [2] (setting [14]) was determined as 0.133 h.
Compound `CC1(CC(=O)Oc2ccc(F)cc2)CCOC(=O)O1` (stereo not shown) [9b, 4-Fluorophenyl 2-(4-methyl-2-oxo-1,3-dioxan-4-yl)acetate] yielded a half-life at 4 mM in data set [2] (setting [14]) below 0.05 h.
Turning to `CC1(CC(=O)Oc2ccccc2)CCOC(=O)O1` (stereo not shown) [9a, Phenyl 2-(4-methyl-2-oxo-1,3-dioxan-4-yl)acetate], in data set [2] (setting [14]), the half-life at 4 mM was below 0.05 h.
